Here are results for 1 compound from PubChem BioAssay AID493187 (Sanford-Burnham Center for Chemical Genomics, 2011).

Among all 340,000 compounds or so, about 190 (0.056%) were called active.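 The calls were made as follows: active = activation of 40% or more at 20 µM, a change of -40% or lower; inactive = the rest.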 Only a selection was taken, and actives are over-represented in it overall.

Chain of Hexokinase HKDC1 (Homo sapiens) (Q2TB90 whole entry, looked up): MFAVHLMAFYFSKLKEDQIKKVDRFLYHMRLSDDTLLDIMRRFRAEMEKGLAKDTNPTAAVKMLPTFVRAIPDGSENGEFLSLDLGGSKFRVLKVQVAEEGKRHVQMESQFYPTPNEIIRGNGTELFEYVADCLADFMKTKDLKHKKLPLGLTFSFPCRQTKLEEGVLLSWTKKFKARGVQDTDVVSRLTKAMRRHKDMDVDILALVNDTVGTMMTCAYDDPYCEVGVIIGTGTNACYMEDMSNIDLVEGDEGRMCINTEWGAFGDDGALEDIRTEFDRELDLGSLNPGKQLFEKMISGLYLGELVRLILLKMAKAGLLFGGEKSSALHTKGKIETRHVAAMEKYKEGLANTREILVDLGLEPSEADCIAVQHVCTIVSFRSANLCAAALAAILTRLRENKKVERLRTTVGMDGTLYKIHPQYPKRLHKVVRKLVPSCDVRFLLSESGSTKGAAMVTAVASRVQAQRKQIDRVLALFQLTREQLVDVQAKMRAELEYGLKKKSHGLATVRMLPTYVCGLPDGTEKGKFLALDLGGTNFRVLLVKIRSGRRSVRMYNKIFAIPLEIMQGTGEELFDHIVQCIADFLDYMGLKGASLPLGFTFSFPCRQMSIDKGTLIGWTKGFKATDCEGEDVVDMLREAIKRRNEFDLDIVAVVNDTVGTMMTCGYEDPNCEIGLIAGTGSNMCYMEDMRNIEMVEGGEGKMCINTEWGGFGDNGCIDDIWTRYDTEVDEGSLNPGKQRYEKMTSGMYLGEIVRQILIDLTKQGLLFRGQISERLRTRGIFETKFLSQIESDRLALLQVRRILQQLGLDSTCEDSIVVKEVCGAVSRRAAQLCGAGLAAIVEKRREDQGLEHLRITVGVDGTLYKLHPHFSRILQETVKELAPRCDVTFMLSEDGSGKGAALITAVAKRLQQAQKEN

This assay concerns the target Hexokinase HKDC1 (Homo sapiens) (UniProt Q2TB90). Put plainly: HKDC1 hexokinase activators, primary screen, biochemical, fluorescence, uHTS (AID 493187). The note with it: recombinant HKDC1, G6PDH/diaphorase resazurin fluorescence; at 20 µM; hits give low values. A digest of the protocol:
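Material – in-house human HKDC1 enzyme, G6PDH and diaphorase coupling enzymes · Input – HKDC1 at 5 µg/mL final · Buffer or medium – pH 8.0 Tris with MgCl2 · Dosing – single compound dose of 20 µM, 1% DMSO final · Incubation – 90 min, room temperature · Technique – resorufin fluorescence from 100 µM resazurin, NADP 1 mM, Ex 525/Em 613 nm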
With `CC(=O)OC1C2(CC3N4C(=O)C5(CO)SSC4(CC31O)C(=O)N5C)OC(C)C(C)(C)C2=O` (stereo unspecified), the activity change, negative = activation is -42.1% (active).
